Source: ChEMBL document CHEMBL1121917, “Structure--activity relationships in a broad-spectrum anthelmintic series. Acid chloride phenylhydrazones. 1. Aryl substitutions and chloride variations” (1981)

Columns and labels:
Ovis aries [1] = test: Percent reduction in Ostertagia eggs per gram, after treatment with 250 mg/kg dose of compound perorally in sheep; format: functional, Egg; conditions: route oral
In short: (§1)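 Naturally parasitized lambs, dosed orally either with a suspension by stomach tube or with finely ground compound in gelatin capsules by balling gun. Activity was scored by the clinical test method, meaning a significant fall in helminth egg counts after treatment.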

Ovis aries [2] = test: Percent reduction in Strongyloides eggs per gram, after treatment with 325 mg/kg dose of compound perorally in sheep; format: functional, Egg; conditions: route oral; in short: as §1
Ovis aries [3] = test: Percent reduction in Trichuris eggs per gram, after treatment with 450 mg/kg dose of compound perorally in sheep; format: functional, Egg; conditions: route oral; in short: as §1
Canis familiaris [4] = species: Canis familiaris; test: Percent reduction in Ancylostoma eggs per gram, after oral treatment of 175 mg/dog dose of compound in a single treatment; format: functional, Canis lupus familiaris, Egg
In short: (§2)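 Dogs naturally infected with Toxascaris leonina were experimentally infected with mixed Ancylostoma caninum and Uncinaria stenocephala larvae. Finely ground compound was given orally in gelatin capsules. Fecal egg counts were taken three times before and three times after treatment, and activity was taken as the fall in egg counts.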

Ovis aries [5] = test: Percent reduction in Nematodirus eggs per gram, after treatment with 450 mg/kg dose of compound perorally in sheep; format: functional, Egg; conditions: route oral
In short: (§3)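 Naturally parasitized lambs were dosed orally at the stated mg/kg. Dosing was either as a suspension of finely ground compound by stomach tube, or as ground compound weighed into gelatin capsules and given by balling gun. Activity was scored by the clinical test method: the decrease in posttreatment helminth eggs per gram.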

Ovis aries [6] = test: Percent reduction in Haemonchus eggs per gram, after treatment with 450 mg/kg dose of compound perorally in sheep; format: functional, Egg; conditions: route oral; in short: as §3
Ovis aries [7] = test: Percent reduction in Trichuris eggs per gram, after treatment with 400 mg/kg dose of compound perorally in sheep; format: functional, Egg; conditions: route oral; in short: as §1
Ovis aries [8] = test: Percent reduction in Trichuris eggs per gram, after treatment with 250 mg/kg dose of compound perorally in sheep; format: functional, Egg; conditions: route oral; in short: as §1
Mus musculus [9] = species: Mus musculus; test: Percent clearance of Syphacaia obvelata from mouse after oral treatment of 1.87 mg/mouse/day; format: functional
In short: (§4)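 Mice naturally carrying Syphacia obvelata were experimentally infected with Nematospiroides dubius and Hymenolepis nana, then grouped after a 2-week prepatency. Finely ground compound was suspended in aqueous 0.10% carboxymethylcellulose, 0.04% polysorbate 80 and 0.0042% polyparaben, and 0.1 mL was given orally by cannula once daily for 4 days to five mice. Necropsy followed 2 days later, scoring presence or absence of each parasite. Control clearance was subtracted from the treated clearance.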

Mus musculus [10] = species: Mus musculus; test: Percent clearance of Nematospiroides dubius from mouse after oral treatment of 1.87 mg/mouse/day; format: functional; in short: as §4
Canis familiaris [11] = species: Canis familiaris; test: Percent reduction in Toxascaris eggs per gram, after treatment with 200 mg/dog dose of compound in a single treatment; format: functional, Canis lupus familiaris, Egg
In short: (§5)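 Dogs naturally infected with Toxascaris leonina were experimentally infected with mixed Ancylostoma caninum and Uncinaria stenocephala larvae. Finely ground compound was given orally in gelatin capsules. Three egg count determinations were made before and three after treatment in each experiment.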

Canis familiaris [12] = species: Canis familiaris; test: Percent reduction in Uncinaria eggs per gram, after treatment with 200 mg/dog dose of compound in a single treatment; format: functional, Canis lupus familiaris, Egg; in short: as §5
Ovis aries [13] = test: Percent reduction in Haemonchus eggs per gram, after treatment with 400 mg/kg dose of compound perorally in sheep; format: functional, Egg; conditions: route oral; in short: as §3
Ovis aries [14] = test: Percent reduction in Trichostrongylus eggs per gram, after treatment with 400 mg/kg dose of compound perorally in sheep; format: functional, Egg; conditions: route oral; in short: as §1
Ovis aries [15] = test: Percent reduction in Ostertagia eggs per gram, after treatment with 325 mg/kg dose of compound perorally in sheep; format: functional, Egg; conditions: route oral; in short: as §1
Ovis aries [16] = test: Percent reduction in Moniezia eggs per gram, after treatment with 400 mg/kg dose of compound perorally in sheep; format: functional, Egg; conditions: route oral; in short: as §3
Ovis aries [17] = test: Percent reduction in Trichuris eggs per gram, after treatment with 325 mg/kg dose of compound perorally in sheep; format: functional, Egg; conditions: route oral
Ovis aries [18] = test: Percent reduction in Trichostrongylus eggs per gram, after treatment with 450 mg/kg dose of compound perorally in sheep; format: functional, Egg; conditions: route oral; in short: as §1
Ovis aries [19] = test: Percent reduction in Haemonchus eggs per gram, after treatment with 250 mg/kg dose of compound perorally in sheep; format: functional, Egg; conditions: route oral; in short: as §3
Ovis aries [20] = test: Percent reduction in Oesophagostomum eggs per gram, after treatment with 450 mg/kg dose of compound perorally in sheep; format: functional, Egg; conditions: route oral; in short: as §3
Ovis aries [21] = test: Percent reduction in Nematodirus eggs per gram, after treatment with 250 mg/kg dose of compound perorally in sheep; format: functional, Egg; conditions: route oral; in short: as §3
Canis familiaris [22] = species: Canis familiaris; test: Percent reduction in Uncinaria eggs per gram, after oral treatment of 175 mg/dog dose of compound in a single treatment; format: functional, Canis lupus familiaris, Egg
Ovis aries [23] = test: Percent reduction in Oesophagostomum eggs per gram, after treatment with 250 mg/kg dose of compound perorally in sheep; format: functional, Egg; conditions: route oral; in short: as §3
Ovis aries [24] = test: Percent reduction in Strongyloides eggs per gram, after treatment with 450 mg/kg dose of compound perorally in sheep; format: functional, Egg; conditions: route oral; in short: as §1
Ovis aries [25] = test: Percent reduction in Ostertagia eggs per gram, after treatment with 400 mg/kg dose of compound perorally in sheep; format: functional, Egg; conditions: route oral; in short: as §1
Ovis aries [26] = test: Percent reduction in Haemonchus eggs per gram, after treatment with 325 mg/kg dose of compound perorally in sheep; format: functional, Egg; conditions: route oral; in short: as §3
Ovis aries [27] = test: Percent reduction in Ostertagia eggs per gram, after treatment with 450 mg/kg dose of compound perorally in sheep; format: functional, Egg; conditions: route oral; in short: as §1
Canis familiaris [28] = species: Canis familiaris; test: Percent reduction in Ancylostoma eggs per gram, after treatment with 200 mg/dog dose of compound in a single treatment; format: functional, Canis lupus familiaris, Egg; in short: as §2
Ovis aries [29] = test: Percent reduction in Cooperia eggs per gram, after treatment with 400 mg/kg dose of compound perorally in sheep; format: functional, Egg; conditions: route oral
In short: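 Naturally parasitized lambs received compound orally, either as the aqueous suspension by stomach tube or as finely ground powder in gelatin capsules by balling gun. Activity was judged by the clinical test method, as a significant decrease in posttreatment helminth egg counts.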

Ovis aries [30] = test: Percent reduction in Strongyloides eggs per gram, after treatment with 250 mg/kg dose of compound perorally in sheep; format: functional, Egg; conditions: route oral; in short: as §1
Ovis aries [31] = test: Percent reduction in Trichostrongylus eggs per gram, after treatment with 250 mg/kg dose of compound perorally in sheep; format: functional, Egg; conditions: route oral
Ovis aries [32] = test: Percent reduction in Trichostrongylus eggs per gram, after treatment with 325 mg/kg dose of compound perorally in sheep; format: functional, Egg; conditions: route oral
Mus musculus [33] = species: Mus musculus; test: Percent clearance of Hymenolepis nana from mouse after oral treatment of 7.5 mg/mouse/day; format: functional; in short: as §4
Mus musculus [34] = species: Mus musculus; test: Percent clearance of Nematospiroides dubius from mouse after oral treatment of 7.55 mg/mouse/day; format: functional; in short: as §4

Molecule `Cl/C(=N\Nc1c(Cl)cc(Cl)cc1Cl)c1ccccc1` has a Reduction (Ovis aries [1]) of 100%, a Reduction (Ovis aries [2]) of 79% and a Reduction (Ovis aries [3]) of 29%. For the same molecule, the Reduction (Canis familiaris [4]) was 31%, the Reduction (Ovis aries [5]) was 63% and the Reduction (Ovis aries [6]) was 94%. The Reduction (Ovis aries [7]) was 14%, the Reduction (Ovis aries [8]) was 63% and the Parasite_Clearance (Mus musculus [9]) was 20%. For the same molecule, the Parasite_Clearance (Mus musculus [10]) was 80%, the Reduction (Canis familiaris [11]) was 67% and the Reduction (Canis familiaris [12]) was 59%. It also gave a Reduction (Ovis aries [13]) of 85%, a Reduction (Ovis aries [14]) of 77% and a Reduction (Ovis aries [15]) of 98%. It also gave a Reduction (Ovis aries [16]) of 100%, a Reduction (Ovis aries [17]) of 0% and a Reduction (Ovis aries [18]) of 100%. It also gave a Reduction (Ovis aries [19]) of 98%, a Reduction (Ovis aries [20]) of 0% and a Reduction (Ovis aries [21]) of 82%. For the same molecule, the Reduction (Canis familiaris [22]) was 26%, the Reduction (Ovis aries [23]) was 95% and the Reduction (Ovis aries [24]) was 100%. The Reduction (Ovis aries [25]) was 100%, the Reduction (Ovis aries [26]) was 99% and the Reduction (Ovis aries [27]) was 100%. For the same molecule, the Reduction (Canis familiaris [28]) was 87%, the Reduction (Ovis aries [29]) was 100% and the Reduction (Ovis aries [30]) was 95%. It also gave a Reduction (Ovis aries [31]) of 98% and a Reduction (Ovis aries [32]) of 33%.

Molecule `O=[N+]([O-])c1ccc(/C(Cl)=N/Nc2ccccc2)cc1` has a Parasite_Clearance (Mus musculus [33]) of 0% and a Parasite_Clearance (Mus musculus [34]) of 0%.
